Laboratory results taken from paper PMC3184254 (Nature Chemical Biology, 2011).
pEC50, pIC50: −log10 of the molar value. Read-outs that look alike come from different tables or passages of the source.

Legend:
[1] = system: HSC1-EF1α-EGFP-Puromycin retrovirus in J1 mES cells; test: Reactivation of silent EGFP retrovirus vector, flow cytometry; format: cell-based, mouse
MDA-MB-231 cells = test: MTT assay, MDA-MB-231; format: cell-based, human
[2] = system: H3K9me2 mark in bulk histones in several cell lines; conditions: cited from earlier work
[3] = system: histone marks in MDA-MB-231 cells; test: Quantitative MS analysis of histone modifications; format: cell-based, human; conditions: 1 μM for 48 h
How it was run: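 MDA-MB-231 cells were treated at 1 µM for 48 h. Histones were acid-extracted, derivatized with propionic anhydride and digested with trypsin. Mock and treated samples carried D0 or D5 propionyl labels. Peptides were analysed by LC-MS/MS on an Orbitrap, with all data manually verified.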

J1 mES cells = test: SSEA1 pluripotency marker immunostaining, flow cytometry; format: cell-based, mouse; conditions: day 10; 2 μM
[4] = system: H3K9me2 levels in J1 mES cells; test: Cellular potency; format: cell-based; conditions: Mus musculus, 48 h, read-out: IC50 cellular potency
cellular assays = test: Cellular assays, comparison with BIX01294; format: cell-based; conditions: Supplementary Fig. 1
[5] = system: H3K9me2 levels in MDA-MB-231 cells; test: H3K9me2 in-cell western, MDA-MB-231; format: cell-based, human; conditions: read-out: IC50 for reduction of H3K9me2 levels; MDA-MB-231 cells, 48 h exposure, in-cell western
GLP = GLP (Homo sapiens, UniProt Q9H9B1); test: SAHH-coupled assay, GLP; format: biochemical
GLP, sequence (Q9H9B1 whole entry): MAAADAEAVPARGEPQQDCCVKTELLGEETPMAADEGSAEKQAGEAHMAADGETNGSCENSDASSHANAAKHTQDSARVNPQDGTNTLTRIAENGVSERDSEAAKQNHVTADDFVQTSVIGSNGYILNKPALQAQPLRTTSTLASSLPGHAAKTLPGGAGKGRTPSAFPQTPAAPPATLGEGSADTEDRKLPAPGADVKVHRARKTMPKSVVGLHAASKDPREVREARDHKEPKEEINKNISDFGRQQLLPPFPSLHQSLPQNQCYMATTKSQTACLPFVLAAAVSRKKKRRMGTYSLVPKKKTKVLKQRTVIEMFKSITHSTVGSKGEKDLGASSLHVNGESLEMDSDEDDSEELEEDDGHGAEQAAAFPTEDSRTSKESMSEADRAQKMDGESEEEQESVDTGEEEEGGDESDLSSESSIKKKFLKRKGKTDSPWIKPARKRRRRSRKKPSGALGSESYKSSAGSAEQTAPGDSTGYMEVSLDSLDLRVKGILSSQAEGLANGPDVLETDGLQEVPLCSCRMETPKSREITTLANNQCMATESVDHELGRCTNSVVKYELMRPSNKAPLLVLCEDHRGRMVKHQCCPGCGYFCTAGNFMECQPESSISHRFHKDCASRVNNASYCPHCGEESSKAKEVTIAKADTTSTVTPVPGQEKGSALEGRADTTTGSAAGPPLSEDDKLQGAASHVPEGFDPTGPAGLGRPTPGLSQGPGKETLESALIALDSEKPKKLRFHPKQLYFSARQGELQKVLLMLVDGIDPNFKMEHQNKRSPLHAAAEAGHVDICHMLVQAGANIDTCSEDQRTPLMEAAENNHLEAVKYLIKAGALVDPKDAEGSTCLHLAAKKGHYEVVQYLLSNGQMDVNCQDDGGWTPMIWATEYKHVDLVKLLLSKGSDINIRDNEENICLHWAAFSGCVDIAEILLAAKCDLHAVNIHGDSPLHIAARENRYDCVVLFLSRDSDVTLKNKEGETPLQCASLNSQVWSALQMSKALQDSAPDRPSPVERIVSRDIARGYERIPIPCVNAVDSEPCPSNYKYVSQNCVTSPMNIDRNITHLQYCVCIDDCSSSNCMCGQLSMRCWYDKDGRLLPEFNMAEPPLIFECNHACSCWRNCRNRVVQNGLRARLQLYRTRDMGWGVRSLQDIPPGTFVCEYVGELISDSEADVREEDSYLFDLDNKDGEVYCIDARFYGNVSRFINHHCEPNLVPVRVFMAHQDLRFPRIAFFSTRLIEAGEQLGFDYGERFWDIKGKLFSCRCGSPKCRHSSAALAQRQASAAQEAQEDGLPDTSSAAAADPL

SUV39H2 = SUV39H2 (Homo sapiens, UniProt Q9H5I1); test: SAHH-coupled assay, SUV39H2; format: biochemical; conditions: SAHH-coupled assay
SUV39H2, sequence (Q9H5I1 whole entry, species assumed): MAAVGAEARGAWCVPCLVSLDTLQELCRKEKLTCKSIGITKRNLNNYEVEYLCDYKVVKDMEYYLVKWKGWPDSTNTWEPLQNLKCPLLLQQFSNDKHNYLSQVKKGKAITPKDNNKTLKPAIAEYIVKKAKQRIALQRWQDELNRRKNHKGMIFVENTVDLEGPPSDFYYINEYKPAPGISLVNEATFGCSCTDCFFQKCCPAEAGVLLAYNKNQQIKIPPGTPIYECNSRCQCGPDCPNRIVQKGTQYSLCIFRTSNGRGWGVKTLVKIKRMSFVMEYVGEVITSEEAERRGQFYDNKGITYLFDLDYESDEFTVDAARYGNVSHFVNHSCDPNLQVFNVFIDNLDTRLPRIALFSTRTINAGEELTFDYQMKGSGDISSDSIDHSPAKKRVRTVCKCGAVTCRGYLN
How it was run: (§1)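 A fluorescence-based coupled assay used S-adenosyl-L-homocysteine hydrolase to follow conversion of cofactor SAM to SAH by the methyltransferase. IC50 values are the average of at least two separate experiments.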

SETD7 = biological target: T1, SETD7 (Homo sapiens, UniProt Q8WTS6); test: SAHH-coupled assay, SETD7; format: biochemical; conditions: SAHH-coupled assay
T1 sequence (Q8WTS6 1-366): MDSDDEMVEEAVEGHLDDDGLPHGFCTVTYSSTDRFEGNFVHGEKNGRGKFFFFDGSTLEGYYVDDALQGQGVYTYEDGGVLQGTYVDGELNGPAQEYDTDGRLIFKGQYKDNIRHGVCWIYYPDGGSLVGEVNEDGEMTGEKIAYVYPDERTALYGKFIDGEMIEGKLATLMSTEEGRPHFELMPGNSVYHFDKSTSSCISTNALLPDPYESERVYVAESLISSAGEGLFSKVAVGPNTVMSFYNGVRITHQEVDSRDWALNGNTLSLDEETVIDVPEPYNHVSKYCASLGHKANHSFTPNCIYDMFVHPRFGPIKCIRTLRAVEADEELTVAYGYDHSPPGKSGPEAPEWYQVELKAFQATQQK
How it was run: as §1

SETD8 = biological target: T2, SETD8 (Homo sapiens, UniProt Q9NQR1); test: SAHH-coupled assay, SETD8; format: biochemical; conditions: SAHH-coupled assay
T2 sequence (Q9NQR1 1-393): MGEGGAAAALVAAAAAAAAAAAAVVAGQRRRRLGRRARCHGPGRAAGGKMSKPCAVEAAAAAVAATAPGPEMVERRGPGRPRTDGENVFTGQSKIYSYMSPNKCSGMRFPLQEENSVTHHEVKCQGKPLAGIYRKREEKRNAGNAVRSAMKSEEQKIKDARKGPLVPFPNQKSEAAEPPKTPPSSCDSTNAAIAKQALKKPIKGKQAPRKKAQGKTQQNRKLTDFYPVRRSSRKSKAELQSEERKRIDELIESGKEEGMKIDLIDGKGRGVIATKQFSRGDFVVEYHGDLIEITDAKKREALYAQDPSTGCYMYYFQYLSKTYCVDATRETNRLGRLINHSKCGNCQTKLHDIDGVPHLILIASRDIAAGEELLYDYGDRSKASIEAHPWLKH
How it was run: as §1

PRMT3 = PRMT3 (Homo sapiens, UniProt O60678); test: SAHH-coupled assay, PRMT3; format: biochemical; conditions: SAHH-coupled assay
PRMT3, sequence (O60678 whole entry, species assumed): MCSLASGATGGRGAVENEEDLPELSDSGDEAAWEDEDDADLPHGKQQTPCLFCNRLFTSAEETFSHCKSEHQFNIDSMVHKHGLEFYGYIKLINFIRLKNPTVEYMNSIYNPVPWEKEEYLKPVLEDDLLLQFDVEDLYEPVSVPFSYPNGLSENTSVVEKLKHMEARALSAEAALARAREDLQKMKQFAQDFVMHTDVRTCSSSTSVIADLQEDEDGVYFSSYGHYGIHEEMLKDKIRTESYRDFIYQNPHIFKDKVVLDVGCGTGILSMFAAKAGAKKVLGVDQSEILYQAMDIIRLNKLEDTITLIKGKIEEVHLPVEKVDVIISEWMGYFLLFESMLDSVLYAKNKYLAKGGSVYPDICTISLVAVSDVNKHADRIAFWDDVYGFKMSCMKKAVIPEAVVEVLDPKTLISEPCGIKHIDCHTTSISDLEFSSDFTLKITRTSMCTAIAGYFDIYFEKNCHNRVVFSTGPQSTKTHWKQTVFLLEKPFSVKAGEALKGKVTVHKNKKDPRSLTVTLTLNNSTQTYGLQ
How it was run: as §1

[6] = system: retrovirus long terminal repeat and MAGEA2 promoter in mES cells; test: Bisulfite sequencing DNA methylation in mES cells; format: cell-based, mouse; conditions: after 10 d of treatment
How it was run: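 J1 mouse ES cells were grown on 0.1% gelatin in DMEM with 15% ES-qualified FBS, 4 mM L-glutamine, 0.1 mM nonessential amino acids, 1 mM pyruvate, 0.55 mM 2-mercaptoethanol and LIF. They carried a silenced HSC1 retroviral EGFP-puromycin reporter driven by the EF1a promoter.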

G9a = biological target: T3, G9a (Homo sapiens, UniProt Q96KQ7); test: SAHH-coupled assay, G9a; format: biochemical
T3 sequence (Q96KQ7 1-1210): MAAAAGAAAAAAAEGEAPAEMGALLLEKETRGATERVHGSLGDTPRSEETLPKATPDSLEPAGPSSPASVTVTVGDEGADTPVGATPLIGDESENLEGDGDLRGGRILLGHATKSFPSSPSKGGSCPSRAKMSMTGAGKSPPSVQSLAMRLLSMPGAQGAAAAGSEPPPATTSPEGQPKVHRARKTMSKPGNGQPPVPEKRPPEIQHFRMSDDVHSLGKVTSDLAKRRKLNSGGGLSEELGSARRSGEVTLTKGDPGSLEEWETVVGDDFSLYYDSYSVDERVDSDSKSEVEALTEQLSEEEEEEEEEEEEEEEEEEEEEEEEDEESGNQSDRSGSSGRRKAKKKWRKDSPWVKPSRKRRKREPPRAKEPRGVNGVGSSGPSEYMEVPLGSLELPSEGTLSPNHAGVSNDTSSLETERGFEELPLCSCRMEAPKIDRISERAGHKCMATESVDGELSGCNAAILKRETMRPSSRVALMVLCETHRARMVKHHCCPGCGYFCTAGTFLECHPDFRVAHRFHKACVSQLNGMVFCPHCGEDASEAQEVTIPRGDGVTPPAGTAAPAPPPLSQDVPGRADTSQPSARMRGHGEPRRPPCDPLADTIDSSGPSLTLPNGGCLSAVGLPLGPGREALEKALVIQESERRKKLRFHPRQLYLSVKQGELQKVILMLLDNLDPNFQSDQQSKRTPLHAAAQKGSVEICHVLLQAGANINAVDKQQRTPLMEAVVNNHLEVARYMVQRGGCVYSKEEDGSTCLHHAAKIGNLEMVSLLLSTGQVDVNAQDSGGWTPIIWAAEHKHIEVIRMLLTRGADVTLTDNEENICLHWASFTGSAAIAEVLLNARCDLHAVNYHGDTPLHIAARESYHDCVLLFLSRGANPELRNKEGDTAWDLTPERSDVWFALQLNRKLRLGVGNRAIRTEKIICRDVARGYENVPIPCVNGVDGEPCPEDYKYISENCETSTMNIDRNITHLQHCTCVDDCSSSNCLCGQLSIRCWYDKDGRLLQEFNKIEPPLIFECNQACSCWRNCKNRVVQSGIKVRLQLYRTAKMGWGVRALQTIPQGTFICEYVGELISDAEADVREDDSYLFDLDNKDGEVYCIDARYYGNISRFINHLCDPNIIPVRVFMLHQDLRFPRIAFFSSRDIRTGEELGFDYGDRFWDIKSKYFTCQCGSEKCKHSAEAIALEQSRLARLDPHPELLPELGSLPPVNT

panel of 24 kinases = test: Kinase selectivity panel; format: biochemical

In the case of `COc1cc2nc(N3CCCN(C)CC3)nc(NC3CCN(Cc4ccccc4)CC3)c2cc1OC` [BIX01294, reference compound], the “EGFP+ cells” value ([1]; day 10, 2 μM, untreated 36%) was 53%, the “state of treated cells” value ([1]; day 12, 2 μM) was “arrested or died” and the pEC50 (MDA-MB-231 cells; Homo sapiens, MDA-MB-231, read-out: EC50 cellular toxicity (MTT)) was 5.57. The “abundance of H3K9me2 mark in bulk histones” value ([2]; at 4.1 μM, several cell lines) was “reduced”, the “concentration toxic to cells” value [2] was “higher than 4.1 μM” and the “levels of H3K9me2 by quantitative MS” value [3] was “to a lesser extent than UNC0638 did”. The “levels of H3K9me3 by quantitative MS” value [3] was “remained constant”, the SSEA1 positive cells (J1 mES cells) was 65% and the pIC50 [4] was 5.69.
In the case of `COc1cc2c(NC3CCN(C)CC3)nc(N3CCCN(C)CC3)nc2cc1OCCOCCN(C)C` [UNC0321], the “potency in cellular assays relative to BIX01294” value (cellular assays) was “less potent than BIX01294”.
For `COc1cc2c(N(C)C3CCN(C(C)C)CC3)nc(C3CCCCC3)nc2cc1OCCCN1CCCC1` [UNC0737], the pIC50 [5] was less than 5.30, the pIC50 (GLP) was less than 5.00 and the “reactivation of EGFP expression” value ([1]; 500 nM, above the 36% EGFP+ cells of untreated sample) was “did not reactivate EGFP expression”. For the same compound, the IC50 (SUV39H2) was “inactive”, the pEC50 (MDA-MB-231 cells; read-out: EC50 cellular toxicity (MTT), MDA-MB-231 cells (n = 3)) was 5.06 and the IC50 (SETD7) was “inactive”. For the same compound, the IC50 (SETD8) was “inactive”, the IC50 (PRMT3) was “inactive” and the “DNA methylation of retrovirus LTR and MAGEA2 promoter” value [6] was “hypermethylated”. For the same compound, the “fold less potent than UNC0638” value (G9a; G9a and GLP biochemical assays) was greater than 300 fold, the pIC50 (G9a; SAHH-coupled assay) was 5.30 and the “activity against panel of 24 kinases” value (panel of 24 kinases) was “inactive”.
